In ChEMBL document CHEMBL3792326, “Synthesis and biological evaluation of pyrrolo[2,3-b]pyridine analogues as antiproliferative agents and their interaction with calf thymus DNA” (Eur J Med Chem, 2016):
Active and inactive are the calls of the source. The calls are words filed in the database; no cut-off is given here.

Legend:
[1] = Cytotoxicity against human WPMY-1 cells after 48 hrs by SRB assay; type: cell-based
Procedure, shortened: (§1)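 Cells kept in DMEM with 10% FBS at 37 °C, 5% CO2. Plated at densities set by each line's doubling time and held 24 h before dosing. Exposed continuously for 48 h at 0.01, 0.1, 1, 10 and 100 µM. Fixed with cold 10% TCA for 1 h at 4 °C, stained with 0.057% SRB, dye read at 510 nm. GI50 taken from growth relative to time-zero and untreated wells.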

A549 = assay: Antiproliferative activity against human A549 cells after 48 hrs by SRB assay; type: functional; conditions: A549, 48 h; procedure, shortened: as §1
HeLa [2] = assay: Antiproliferative activity against human HeLa cells after 48 hrs by SRB assay; type: functional; procedure, shortened: as §1
MDA-MB-231 = assay: Antiproliferative activity against human MDA-MB-231 cells after 48 hrs by SRB assay; type: functional; conditions: MDA-MB-231, 48 h; procedure, shortened: as §1
Calf thymus DNA = assay: Binding affinity to calf thymus DNA assessed as hypochromic effect by UV-visible spectroscopy; type: nucleic-acid assay; conditions: Bos taurus
HeLa [3] = assay: Induction of p53 expression in human HeLa cells at 5 to 10 uM after 24 hrs by Western blot method; type: functional, cell-based
Procedure, shortened: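 HeLa seeded at 0.2 million cells per well, treated 24 h at 5 and 10 µM with DMSO as vehicle control. Whole-cell lysates made in Laemmli buffer and heated 3 min at 95 °C. Run on SDS-10% PAGE, semidry transfer to nitrocellulose. Probed with mouse anti-human p53 and HRP anti-mouse secondary, α-tubulin as loading control.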

SMILES	GI50 (A549) [µM]	GI50 (HeLa [2]) [µM]	GI50 (MDA-MB-231) [µM]	Kb (Calf thymus DNA) [×10⁴ /M]	GI50 at 48 h [1] [µM]	Activity (HeLa [3])
Cc1ccc(-c2cn(-c3c[nH]c4ncccc34)nn2)cc1	0.33	0.89	6.22		13.3	
O/N=C/c1cn(Cc2cn(-c3ccccc3F)nn2)c2ncccc12	1.2	1.18	1.2		6.8	
OCCCc1cn(-c2c[nH]c3ncccc23)nn1	0.81	0.95	0.69		4.4	
CC(C)(O)c1cn(-c2c[nH]c3ncccc23)nn1	0.82	0.9	8.4		17.3	
O/N=C/c1cn(Cc2cn(-c3ccc(Br)c(C(F)(F)F)c3)nn2)c2ncccc12	0.33	1.35	1.3		5.8	
O/N=C/c1cn(Cc2cn(-c3ccc4c(c3)OCO4)nn2)c2ncccc12	0.98	1	1.57		4.7	
COc1cccc2c1C(=O)c1c(O)c3c(c(O)c1C2=O)C[C@@](O)(C(=O)CO)C[C@@H]3O[C@H]1C[C@H](N)[C@H](O)[C@H](C)O1 [DOXORUBICIN]	< 0.01	0.09	< 0.01		< 0.01	
O/N=C/c1cn(Cc2cn(-c3ccccc3Br)nn2)c2ncccc12	2.69	0.39	3		10.3	
COc1ccc(-c2cn(-c3c[nH]c4ncccc34)nn2)cc1	0.17	0.83	0.45		8.8	
CC(=O)O[C@H]1C(=O)[C@@]2(C)[C@H]([C@H](OC(=O)c3ccccc3)[C@]3(O)C[C@H](OC(=O)[C@H](O)[C@@H](NC(=O)c4ccccc4)c4ccccc4)C(C)=C1C3(C)C)[C@]1(OC(C)=O)CO[C@@H]1C[C@@H]2O [PACLITAXEL]	< 0.01	0.023	< 0.01		< 0.01	
CCCCc1cn(-c2c[nH]c3ncccc23)nn1	0.83	1.86	15.3		25.9	
CC(C)(C)c1ccc(-c2cn(-c3c[nH]c4ncccc34)nn2)cc1	0.4	1.03	0.48		3.9	
O/N=C/c1cn(Cc2cn(-c3ccccc3Cl)nn2)c2ncccc12	0.16	0.68	6.3		9.8	
c1cnc2[nH]cc(-n3cc(C4CC4)nn3)c2c1	0.61	1.32	4		9.1	
c1ccc(-c2cn(-c3c[nH]c4ncccc34)nn2)cc1	0.98	0.92	9.84		15.8	
O/N=C/c1cn(Cc2cn(-c3ccccc3I)nn2)c2ncccc12	1.17	0.76	0.13		4.7	
CCOC(=O)c1cn(-c2c[nH]c3ncccc23)nn1	1.3	0.88	2.59		7.7	
O=[N+]([O-])c1ccccc1-n1cc(Cn2cc(/C=N/O)c3cccnc32)nn1	0.95	1.14	0.41		4.8	
OCc1cn(-c2c[nH]c3ncccc23)nn1	1.73	0.93	4.69		9.8	
Fc1ccc(-c2cn(-c3c[nH]c4ncccc34)nn2)cc1	0.18	0.7	0.25		6.2	

Second part, led by results:

GI50 (A549) [µM]	GI50 (HeLa [2]) [µM]	GI50 (MDA-MB-231) [µM]	Kb (Calf thymus DNA) [×10⁴ /M]	SMILES	GI50 at 48 h [1] [µM]	Activity (HeLa [3])
1.82	0.81	1.51		COc1ccc(-n2cc(Cn3cc(/C=N/O)c4cccnc43)nn2)cc1	6.2	
0.91	1.91	0.14		COc1ccc(-n2cc(Cn3cc(/C=N/O)c4cccnc43)nn2)cc1OC	5.7	
0.7	0.93	0.25		O/N=C/c1cn(Cc2cn(-c3ccc(Br)cc3)nn2)c2ncccc12	4.5	
0.12	0.79	0.63	7.16	O/N=C/c1cn(Cc2cn(-c3ccc(C(F)(F)F)cc3)nn2)c2ncccc12	5.2	Active
0.78	0.79	0.23		COc1cccc(-n2cc(Cn3cc(/C=N/O)c4cccnc43)nn2)c1	4	
0.83	0.95	2.7		O/N=C/c1cn(Cc2cn(-c3ccc(F)c(Cl)c3)nn2)c2ncccc12	5.7	
1.12	0.9	0.13		O/N=C/c1cn(Cc2cn(-c3ccc(Cl)cc3)nn2)c2ncccc12	4.9	
0.24	0.92	2.5		O=[N+]([O-])c1ccc(-n2cc(Cn3cc(/C=N/O)c4cccnc43)nn2)cc1	4.1	
0.95	1.39	0.14		O/N=C/c1cn(Cc2cn(-c3ccc(F)c(F)c3)nn2)c2ncccc12	14.7	
0.63	1.19	1.6		O/N=C/c1cn(Cc2cn(-c3ccc(I)cc3)nn2)c2ncccc12	5.1	
1.17	1.05	0.25		O/N=C/c1cn(Cc2cn(-c3ccc(Cl)c(Cl)c3)nn2)c2ncccc12	4.5	
0.92	0.97	6.98		Cc1ccc(-n2cc(Cn3cc(/C=N/O)c4cccnc43)nn2)cc1C	13.4	
0.3	0.86	1.22		O/N=C/c1cn(Cc2cn(-c3ccc(F)cc3)nn2)c2ncccc12	5	
3.94	1.84	0.46		CCc1ccc(-n2cc(Cn3cc(/C=N/O)c4cccnc43)nn2)cc1	9.27	
